Source: PMC11303814 (Nature Communications, 2024)
Where a chain is given by its changes, count along the chain named.

Key:
Assay in all cases: TEVC dose response
Format in all cases: cell-based
Conditions in all cases: read-out: EC50 (apparent affinity), mean ± SD, triplicate
[1] = biological target: T1, rP2X7-Q143A/I214A (Rattus norvegicus, UniProt Q64663, I214A/Q143A)
T1 sequence (Q64663 1-595 Q143A/I214A): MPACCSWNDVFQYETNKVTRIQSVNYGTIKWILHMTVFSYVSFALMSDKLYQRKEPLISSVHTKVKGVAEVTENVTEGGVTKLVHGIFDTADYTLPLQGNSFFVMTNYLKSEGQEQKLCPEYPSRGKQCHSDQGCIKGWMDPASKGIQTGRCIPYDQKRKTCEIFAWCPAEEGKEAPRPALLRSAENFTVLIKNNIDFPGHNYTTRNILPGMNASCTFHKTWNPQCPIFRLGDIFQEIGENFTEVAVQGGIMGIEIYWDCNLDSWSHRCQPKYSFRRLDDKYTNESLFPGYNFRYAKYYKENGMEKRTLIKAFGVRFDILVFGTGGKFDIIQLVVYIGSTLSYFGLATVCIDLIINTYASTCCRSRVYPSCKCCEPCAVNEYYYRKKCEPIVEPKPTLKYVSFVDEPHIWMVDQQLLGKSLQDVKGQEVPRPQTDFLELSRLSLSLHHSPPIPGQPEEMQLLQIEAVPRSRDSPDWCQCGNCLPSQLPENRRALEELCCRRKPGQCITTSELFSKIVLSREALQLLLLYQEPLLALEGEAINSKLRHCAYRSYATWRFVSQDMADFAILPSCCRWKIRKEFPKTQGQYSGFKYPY
Summary of the method: (§1)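 TEVC was run on Xenopus oocytes ~20 h after injection of wild-type or mutant rP2X7 mRNA, in pH 7.4 HEPES buffer with 0.1 mM flufenamic acid. Receptors were facilitated at 100 µM before recording. Dilution series: ATP 1.5 mM–2 µM (7 points), BzATP 300–0.14 µM (8 points). Responses were normalized to the largest concentration, fitted by nonlinear regression for EC50, and averaged across triplicates (mean ± SD).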

[2] = biological target: T2, rP2X7-Q143A (Rattus norvegicus, UniProt Q64663, Q143A)
T2 sequence (Q64663 1-595 Q143A): T1 sequence (Q64663 1-595 Q143A/I214A) with A214I
Summary of the method: as §1

[3] = biological target: T3, rP2X7-I214A (Rattus norvegicus, UniProt Q64663, I214A)
T3 sequence (Q64663 1-595 I214A): T1 sequence (Q64663 1-595 Q143A/I214A) with A143Q
Summary of the method: as §1

[4] = biological target: T4, rP2X7-R125A/Q143A (Rattus norvegicus, UniProt Q64663, Q143A/R125A)
T4 sequence (Q64663 1-595 R125A/Q143A): T1 sequence (Q64663 1-595 Q143A/I214A) with R125A, A214I
Summary of the method: as §1

EC50 [1] [µM] | EC50 [2] [µM] | EC50 [3] [µM] | EC50 [4] [µM] | Compound
49 ± 4 | 8.5 ± 3.2 | 2.5 ± 0.8 | 18 ± 4 | BzATP
290 ± 20 | 113 ± 30 | 68 ± 11 | 114 ± 30 | Nc1ncnc2c1ncn2[C@@H]1O[C@H](COP(=O)(O)OP(=O)(O)OP(=O)(O)O)[C@@H](O)[C@H]1O [ATP]
